The text below walks through data of ChEMBL document CHEMBL3992510, “Urea Derivatives of 2-Aryl-benzothiazol-5-amines: A New Class of Potential Drugs for Human African Trypanosomiasis” (J Med Chem, 2017).

Structures are written as SMILES. Calls of active or inactive are those of the source. The rule behind the calls is not given here.

Data set [1] deals with Trypanosoma brucei brucei. The experiment in a line: Antitrypanosomal activity against Trypanosoma brucei brucei BF427 assessed as growth inhibition measured after 48 hrs by Alamar blue assay. As to conditions: BF427, 48 h. The format is functional. The essentials: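 Bloodstream-form parasites in HMI-9 medium are exposed to serial compound dilutions in triplicate. Viability is read with Alamar Blue at 48 h. EC50 and EC90 come from nonlinear regression. Pentamidine isethionate is the control.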
Background: Resazurin is reduced to fluorescent resorufin, in cell work by metabolically active cells.

For the next data set, the system named is HepG2. In words: Cytotoxicity against human HepG2 cells assessed as growth inhibition after 48 hrs by Alamar blue assay. The format is cell-based. Particulars: for EC50: Homo sapiens, HepG2, 48 h; for EC90: human, hepg2, 48 h. The essentials: (§1)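 CRL-8155 lymphoblasts or HepG2 hepatocellular carcinoma cells are exposed 48 h to serial compound dilutions in quadruplicate. Growth is read with Alamar Blue, and 50% and 90% inhibitory concentrations come from nonlinear regression. Quinacrine is the control.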

Data set [2] in a line: Selectivity index, ratio of EC50 for human HepG2 cells to EC50 for Trypanosoma brucei brucei BF427. As to conditions: read-out: Ratio EC50. The format is toxicity.
Data set [3] can be described thus: Selectivity index, ratio of EC50 for human CRL8155 cells to EC50 for Trypanosoma brucei brucei BF427. The format is toxicity. Particulars: read-out: Ratio EC50.
Data set [4] in a line: Cytotoxicity against human CRL8155 cells assessed as growth inhibition after 48 hrs by Alamar blue assay. The format is cell-based. Particulars: for EC50: Homo sapiens, CRL8155, 48 h; for EC90: human, crl8155, 48 h. The essentials: as §1
Data set [5] is described as follows: Stability in mouse liver microsomes assessed as compound remaining at 1.5 uM in presence of NADPH measured after 60 mins by liquid chromatography/tandem mass spectrometric analysis. The format is ADME, microsome. As to conditions: read-out: Stability. In a few lines:
(§2)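 Pooled liver microsomes (0.5 mg/mL) are preincubated 5 min at 37 °C in 0.16 M KH2PO4 with 1 mM NADPH, then test compound is added at 1.5 μM. Aliquots are quenched with 4 volumes of acetonitrile at 0, 5, 10, 15, 30 and 60 min and analyzed by LC-MS/MS. Percent remaining at 5 or 60 min is given when t1/2 is outside the 5–60 min range. Controls: testosterone, dextromethorphan.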
In general terms: Microsomes from liver hold many membrane-bound enzymes, among them those of drug oxidation.

The nature of data set [6]: Stability in human liver microsomes assessed as compound remaining at 1.5 uM in presence of NADPH measured after 60 mins by liquid chromatography/tandem mass spectrometric analysis. The format is ADME, microsome. Particulars: read-out: Stability. In a few lines:
as §2

A short description of data set [7]: AUC (0 to infinity) in mouse at 50 mg/kg, po administered as single dose via gavage as 7% Tween 80/3% EtOH/5% DMSO formulation by liquid chromatography/tandem mass spectrometric analysis. Also noted: dose 50 mg/kg, route oral, time infinity. The format is ADME, organism-based. As to conditions: in vivo. The essentials:
(§3)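 Single oral gavage dose of 50 mg/kg to groups of three mice, vehicle as in the line. Tail blood of 40 μL is taken into heparinized capillaries at time points out to as much as 32 h. It is spotted on dried-blood cards and quantified by LC-MS/MS. Values are means ± SEM of three mice.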

Data set [8] can be described thus: Drug level in mouse plasma at 5 mg/kg, ip administered as single dose measured at 1 hr post dose by liquid chromatography/tandem mass spectrometric analysis. The format is ADME, organism-based. In a few lines:
(§4)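 Single ip dose of 5 mg/kg in 5% DMSO/7% Tween 80/3% EtOH in 0.9% saline, three mice per compound (six for one compound). At 1 h, plasma is separated by centrifugation and brain homogenized in acetonitrile. Both are quantified by LC-MS/MS, with brain corrected for 3% v/w blood. Brain/plasma ratio is reported as mean ± SEM.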

Data set [9] can be described thus: Drug level in mouse brain at 5 mg/kg, ip administered as single dose measured at 1 hr post dose by liquid chromatography/tandem mass spectrometric analysis. The format is ADME, organism-based. Particulars: read-out: Drug uptake. The essentials:
as §4

Data set [10] in a line: Ratio of drug level in brain to plasma in mouse at 5 mg/kg, ip administered as single dose measured at 1 hr post dose by liquid chromatography/tandem mass spectrometric analysis. The format is ADME, organism-based. In a few lines:
as §4

The test system of data set [11] is Trypanosoma brucei brucei. The experiment in a line: Anti-parasitic activity against Trypanosoma brucei brucei TREU667 infected in mouse assessed as reduction in parasitemia at 10 mg/kg, ip bid administered on day 21 to 30 post infection measured on day 180 by microscopic method. The format is functional, organism-based.
The test system of data set [12] is Liver. In words: Half life in mouse liver microsomes at 1.5 uM in presence of NADPH by liquid chromatography/tandem mass spectrometric analysis. The format is ADME, microsome.
Data set [13] relates to Liver. In words: Half life in human liver microsomes at 1.5 uM in presence of NADPH by liquid chromatography/tandem mass spectrometric analysis. The format is ADME, microsome.
The nature of data set [14]: Stability in human liver microsomes assessed as compound remaining at 1.5 uM in presence of NADPH measured after 5 mins by liquid chromatography/tandem mass spectrometric analysis. The format is ADME, microsome. Particulars: read-out: Stability. In a few lines:
as §2

The nature of data set [15]: Stability in mouse liver microsomes assessed as compound remaining at 1.5 uM in presence of NADPH measured after 5 mins by liquid chromatography/tandem mass spectrometric analysis. The format is ADME, microsome. As to conditions: read-out: Stability.
A short description of data set [16]: Cmax in mouse at 50 mg/kg, po administered as single dose via gavage as 7% Tween 80/3% EtOH/5% DMSO formulation by liquid chromatography/tandem mass spectrometric analysis. The format is ADME, organism-based. On the set-up: dose 50 mg/kg, route oral. Particulars: in vivo. The essentials: as §3

For orientation: EC50 means the concentration at which the effect is half-maximal. The term EC90 denotes the concentration at which the effect reaches the 90% level. By AUC(0-inf) is commonly meant total exposure, with the tail of the curve extrapolated. Read a high AUC(0-inf) as more exposure. Consider `O=C(Nc1ccc2sc(-c3ccc(F)c(F)c3)nc2c1)N1C[C@@H](F)[C@H](F)C1`, for which the EC50 in data set [1] is 0.114 µM; in the data set with HepG2, over 50 µM; in data set [4] it was 27.1 µM. Moreover, the EC90 in data set [1] is 0.747 µM; in the data set on HepG2, over 50 µM; in data set [4], over 50 µM. For the same compound, the selectivity ratio in [2] is over 439; in data set [3], over 238. Moreover, the remaining at 1 h, 1.5 µM is 67% in data set [5] and 96% in data set [6]. Moreover, the AUC(0-inf) in data set [7] was 225 µM·h. Also, the concentration at 1 h in data set [8] came to 2.19 µM; in data set [9], 16.2 µM. Further, the BPR in [10] came to 7.71.
With `N=C(N)c1ccc(/N=N/Nc2ccc(C(=N)N)cc2)cc1`, the result in data set [11] was inactive.
As for `O=C(N/C=C/c1nc(-c2cccc(F)c2)cs1)N1CCCCC1`, the EC50 in [1] was 0.0946 µM; in the data set on HepG2 it was over 50 µM; in [4] it was over 50 µM. The EC90 is 0.216 µM in [1], over 50 µM in the data set with HepG2 and over 50 µM in data set [4]. Further, the selectivity ratio in [2] and in data set [3] was over 529 each time. The t1/2 with Liver [12] is 13 min; in the data set with Liver [13], under 5 min. In addition, the remaining at 5 min, 1.5 µM in data set [14] worked out at 28%.
Turning to `CC1CCCCN1C(=O)NCCc1nc(-c2cccc(F)c2)cs1` (stereo not given), the EC50 in [1] was 0.037 µM; with HepG2 it was over 50 µM; in [4] it was over 50 µM. The values for the EC90 (in data set [1]; in the data set on HepG2; in data set [4]) were 0.0586 µM, over 50 µM and over 50 µM, respectively. For the same compound, the selectivity ratio in [2] and in data set [3] was over 1350 each time. Besides, the t1/2 in the data set on Liver [12] and with Liver [13] was under 5 min throughout. The values for the remaining at 5 min, 1.5 µM in [15] and in data set [14] were 21% and 3.9%, respectively.
Consider `O=C(Nc1ccc2sc(-c3ccc(F)c(F)c3)nc2c1)N1CCCC1`, for which the EC50 in [1] was 0.0918 µM; with HepG2 it was over 50 µM; in [4], 33.9 µM. Besides, the concentration for an effect of 90% (EC90) in data set [1] was 0.181 µM; in the data set with HepG2 it was over 50 µM; in [4], over 50 µM. Also, the values for the selectivity ratio in data set [2] and in [3] were over 545 and 369, respectively. In the data set with Liver [12], the t1/2 is 14 min. In addition, in data set [6], the remaining at 1 h, 1.5 µM was found to be 66%. For the same compound, the area under the curve AUC(0-inf) in [7] was 7.39 µM·h. The concentration at 1 h in [8] stood at 2.61 µM; in [9] it was 4.25 µM.
In the case of `O=C(NCCc1nc(-c2ccc(F)cc2F)cs1)N1CCCCC1`, the t1/2 in the data set with Liver [12] and in the data set with Liver [13] was under 5 min each time. Also, the values for the remaining at 5 min, 1.5 µM in data set [15] and in [14] were 0% and 46%, respectively.
As to `O=C(NCCc1nc(-c2ccc(F)c(F)c2)cs1)N1CCCCC1`, the t1/2 in the data set on Liver [12] and with Liver [13] was under 5 min each time. Further, the figures for the remaining at 5 min, 1.5 µM in [15] and in data set [14] were 0% and 22%, respectively.
The term Cmax denotes the maximum level reached in the sampled fluid or tissue. `O=C(Nc1ccc2sc(-c3ccc(F)c(F)c3)nc2c1)N1CCC(F)C1` (stereo not given) showed a Cmax in [16] of 10 µM. The EC50 in data set [1] is 0.0519 µM; in the data set with HepG2, over 50 µM; in data set [4] it was over 50 µM. In addition, the results for the EC90 (in data set [1]; in the data set with HepG2) were 0.0919 µM and over 50 µM, respectively. For the same compound, the selectivity ratio in [2] and in [3] was over 963 throughout. Moreover, the t1/2 in the data set with Liver [12] and in the data set on Liver [13] was over 60 min in each case. For the same compound, the remaining at 1 h, 1.5 µM was 52% in [5] and 99% in data set [6]. In data set [7], the AUC(0-inf) is 108 µM·h. For the same compound, the concentration at 1 h in [8] was 3.26 µM; in data set [9], 5.48 µM. Besides, in data set [10], the BPR is on record as 2.11.
